# Screening results deposited in PubChem BioAssay by several laboratories.
# Calb FLC: affects C. albicans growth with fluconazole; AID 1979; C. albicans CaCi-2 (fluconazole-resistant clinical isolate) + fluconazole, Alamar Blue growth, 48 h; actives 0.57% (n = 300,000); growth inhibition, % (no concentration beside the values);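 active = growth inhibition above about 58% in most replicates, limit read from the data, passing the limit was not always enough; inconclusive = exactly half the replicates above a set limit; inactive = most replicates below a set limit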;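 also: all wells also contain fluconazole at 8 µg/ml as a sub-toxic cotreatment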
# SKKanGAS inh: blocks kanamycin growth of S. pyogenes SKKanGAS strain; BacTiter-Glo, 6 h; inhibition, % at 7.5 µM; actives 1.3% (n = 300,000); AID 1662;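 active = mean replicate score, as percent of positive control median, at least 50; inconclusive = mean below 50 but one replicate at or above 50; inactive = mean and every replicate below 50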;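 also: strain carries kanamycin resistance gene driven by streptokinase promoter and grows in 40 µg/ml kanamycin; loss of luminescence reflects streptokinase promoter inhibition or plain growth inhibition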
# Mdm2 MdmX PPI: disrupts the human Mdm2-MdmX interaction. O15151+Q00987. SaOS-2 split-luciferase Mdm2/MdmX complementation, luminescence. inhibition, % at 8 µM. actives 3% (n = 330,000);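 active = inhibition of at least 50% at 8 µM in the primary screen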
# T cruzi inh: T. cruzi replication inhibition; T. cruzi beta-gal in NIH3T3, luminescence, 90 h; inhibition, % (no concentration beside the values); actives 1.4% (n = 300,000); AID 1885;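 active = mean inhibition across valid replicates above about 55%, limit read from the data; inconclusive = mean below that limit but half or more replicates reach it; inactive = mean below it, under half of replicates reach it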;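 also: signal also drops with host cell toxicity which is not excluded here; higher percent means less beta-gal luminescence so fewer parasites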
#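 System: NIH/3T3 fibroblasts plus reporter T. cruzi. Medium: DMEM plus 2% FBS. Probe or stimulus: 5000 reporter trypomastigotes per well. Compound: single 50 nL compound addition per well in DMSO. Incubation: co-culture of at least 90 h after 3 h attachment. Detection: GalScreen β-gal luminescence, detergent lysis, 60 min. Evaluation: parasite load inhibition, %.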
# CSC inhib: cancer stem cell inhibition; cancer stem cell-like cells viability, luminescence; inhibition, % at 7.5 µM; actives 1.1% (n = 300,000); AID 2717; in the data active = inhibition above about 75%; inconclusive = no clear call, values can overlap the other calls; tested in HMLE shEcad cells
# Beta apoptosis: beta cell apoptosis inhibition; INS-1E cytokine-induced death, ATP luminescence, 48 h; percent of positive-control rescue, neutral wells zero; protection from apoptosis, % (concentration not given with the values); actives 0.8% (n = 300,000);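 active = Every replicate reaches about 75%, or at least half do and their mean reaches it too, limit read from the data; inconclusive = At least half of replicates reach the limit but their mean does not; inactive = Under half of replicates reach the limit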;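 also: higher means more ATP so stronger rescue from cytokine killing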
# Mdm2-MdmX conf: human Mdm2/MdmX binding inhibition, confirmed. shares compounds with Mdm2 MdmX PPI. luminescent assay. inhibition, % at 8 µM. actives 55% (n = 10,000); in the data active = inhibition above about 40%
# Full FLuc ctr: full-length luciferase inhibition in Mdm2/MdmX counter-screen; shares compounds with Mdm2 MdmX PPI; actives 77% (n = 6,200); inhibition, % at 8 µM; SaOS-2 full-length luciferase counterscreen, luminescence; AID 504607;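 active = mean inhibition at 8 µM reaching about 37%, which flags the compound as non-specific, limit read from the data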;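 also: p53-null SaOS-2 cells with luciferase driven by a doxycycline-inducible promoter; compound on cells about two nights before reading with doxycycline added after day one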
# Hits are given with their value; i = inactive; ? = inconclusive; nt = not tested or not shown. Hits are enriched below; roughly 5.7% of the tested compounds scored in any of these assays.
SMILES,Calb FLC,SKKanGAS inh,Mdm2 MdmX PPI,T cruzi inh,CSC inhib,Beta apoptosis,Mdm2-MdmX conf,others
O=C(N[C@@H](Cc1ccccc1)C(=O)CCl)OCc1ccccc1,nt,nt,96,nt,i,i,85,Full FLuc ctr=i
CC(C)c1nc(NCCO)c(C#N)c2c1CCCC2,i,i,53,i,i,i,57,Full FLuc ctr=i
O=C1/C(=C/c2ccccc2O)SC(=S)N1Cc1cccnc1,i,i,73,i,i,i,i,
O=C(NNC(=O)c1ccc2ccccc2c1O)c1cccs1,i,i,i,i,i,i,nt,
CSc1nc(N(C)CCO)c2sc3nc(-c4ccco4)c4c(c3c2n1)CCC4,i,i,i,i,i,i,nt,
CCN1CCN(C(c2cc3cccc(C)c3[nH]c2=O)c2nnnn2Cc2ccccc2)CC1 (stereo not drawn),i,i,i,i,i,i,nt,
CCN1c2ccccc2NC2C1C(C(C)=O)C(=O)N2c1ccc(Cl)cc1 (stereo not drawn),i,i,i,i,i,nt,nt,
COC(=O)c1cn(NC(=O)C2CCC(C)CC2)c(=O)c2ccccc12 (stereo not drawn),i,i,i,i,i,i,nt,
CCCCN=C1SC(C(=O)Nc2sc3c(c2C(=O)OC)CCC3)C(N)=C1C(=O)N1CCOCC1 (stereo not drawn),i,i,66,i,i,i,i,
COc1ccc(S(=O)(=O)N2CCCCCC2)cc1C(=O)OCc1cccc(OC)c1OC,i,i,i,i,i,nt,nt,
O=C(CSc1nc2ccc(Nc3nc(N4CCOCC4)nc(N4CCOCC4)n3)cc2s1)Nc1ccccc1F,i,nt,91,nt,i,i,i,
COCC(COS(N)(=O)=O)Cc1ccccc1 (stereo not drawn),i,i,i,i,i,nt,nt,
Cc1ccc(C2(C)NC(=O)N(CC(=O)Nc3nc(-c4ccccn4)cs3)C2=O)cc1 (stereo not drawn),i,i,59.1,?,i,nt,49.4,Full FLuc ctr=63.9
CC(=O)Nc1ccnn1C1CCN(C(=O)c2cccc(C)c2C)CC1,i,i,i,i,i,i,nt,
CCN1CCN(c2cc(C)c3cc(NC(=O)c4cncc(Br)c4)ccc3n2)CC1,i,i,66,i,i,i,i,
COc1cccc(CNc2ncc(C(=O)Nc3cc(OC)c(OC)c(OC)c3)c(C)n2)c1,i,i,55,i,i,i,57,Full FLuc ctr=48
S=C(Nc1ccc(Cl)c(Cl)c1)NC1CCCCC1,i,i,85,i,i,i,50,Full FLuc ctr=62
Cc1nc(Nc2nc(CSc3ccc(Cl)cc3)cc(=O)[nH]2)nc2ccccc12,i,i,i,i,i,i,nt,
Nc1ccc(C(=O)OCc2nc3cc4ccccc4cc3[nH]2)cc1,i,i,74,i,i,i,82,Full FLuc ctr=i
COc1cc(C(N)=O)cc(Br)c1OC,i,i,59,i,i,i,i,
COc1ccc(C(=O)Nc2cccc3c2CCCC3)c(OC)c1,i,i,i,nt,i,nt,nt,
Cc1cccc(NCc2ccc(O)c3ncccc23)c1,?,i,76.7,i,i,i,74.2,Full FLuc ctr=43.0
CC1CCCC(C)N1C(=O)COC(=O)c1c[nH]c2ccccc12 (stereo not drawn),nt,nt,i,nt,nt,i,nt,
CSc1ccc(S(=O)(=O)N2c3ccccc3CC2C)cc1 (stereo not drawn),i,i,53.2,i,i,i,54.2,Full FLuc ctr=65.1
COc1cccc(/C=C2\SC(=S)N(CCCC(=O)N(CCO)c3ccccc3)C2=O)c1,i,i,99.4,i,i,i,60.1,Full FLuc ctr=i
CCN(CC)CCN1c2ccccc2Sc2ccc3ccccc3c21,i,i,56,i,i,106,i,Full FLuc ctr=75
Cc1ccc(C(=O)COc2cc(O)c3c(=O)cc(-c4ccccc4)oc3c2)cc1,i,i,62,i,i,i,i,
CCC(C)N(CC(=O)Nc1cccc(C)c1C)C(=O)CCl (stereo not drawn),i,i,100.5,69.0,i,i,98.7,Full FLuc ctr=51.7
Cc1ccc(C)c(Sc2ccc(NC(=O)CCl)cc2)c1,i,i,66.9,i,i,i,i,
Cc1ccc2c(c1)N(S(=O)(=O)c1ccc(F)cc1)C(C(C)(C)C)CO2 (stereo not drawn),i,i,i,i,i,i,nt,
